Assay results from ChEMBL document CHEMBL1141653, “New bis(2-aminoimidazoline) and bisguanidine DNA minor groove binders with potent in vivo antitrypanosomal and antiplasmodial activity” (J Med Chem, 2008).

System: Trypanosoma brucei rhodesiense
Experiment: Antitrypanosomal activity against Trypanosoma brucei rhodesiense STIB900
Type: functional, organism-based
Settings: not given
Summary of the method: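 Bloodstream forms (10⁴ per well) in MEM with 15% heat-inactivated horse serum, 25 mM HEPES, 2-mercaptoethanol, hypoxanthine. 3-fold serial dilutions from 90 to 0.123 µg/mL, in duplicate. Incubation 72 h at 37 °C, 5% CO₂. Resazurin then added for 2–4 h more. Fluorescence read at ex 536 / em 588 nm.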

Which IC50 does the source give for COc1ccc(NC(=N)N)cc1OC here?
The IC50 was 237 µM.

Which IC50 does the source give for O=C(c1ccccc1)c1ccc(NC2=NCCN2)cc1 here?
The IC50 was 9.4 µM.

Which IC50 does the source give for c1ccc(NC2=NCCN2)cc1 here?
Its IC50 is 182 µM.

Which IC50 does the source give for O=C(Nc1ccccc1)Nc1ccc(NC2=NCCN2)cc1 here?
Its IC50 is 45.4 µM.

Which IC50 does the source give for CC(=O)c1ccc(NC(=N)N)cc1 here?
Its IC50 is 155 µM.

Which IC50 does the source give for CCc1ccc(NC(=N)N)cc1 here?
The IC50 was 45.7 µM.

For c1ccc(Nc2ccc(NC3=NCCN3)cc2)cc1, which IC50 is on record?
The IC50 was 1.2 µM.

For Cc1ccc(NC2=NCCN2)cc1, which IC50 is on record?
The IC50 was 262 µM.

For N=C(N)Nc1ccc(Nc2ccccc2)cc1, which IC50 is on record?
Its IC50 is 4.8 µM.

With c1ccc(Cc2ccc(NC3=NCCN3)cc2)cc1 as the compound, how does the IC50 read?
The IC50 was 4.9 µM.

With O=C(Nc1ccc(NC2=NCCN2)cc1)c1ccccc1 as the compound, how does the IC50 read?
The IC50 was 94.7 µM.

Which IC50 does the source give for N=C(N)Nc1ccc2c(c1)OCO2 here?
The IC50 was 146 µM.

For COc1ccc(NC2=NCCN2)cc1OC, which IC50 is on record?
Its IC50 is 84.2 µM.

For CCN(CC)c1ccc(NC(=N)N)cc1, which IC50 is on record?
The IC50 was 2.4 µM.

For CCN(CC)c1ccc(NC2=NCCN2)cc1, which IC50 is on record?
Its IC50 is 40.1 µM.

Which IC50 does the source give for N=C(N)Nc1ccc(C(=O)Nc2ccccc2)cc1 here?
The IC50 was 87.4 µM.

With Cc1ccc(NC2=NCCN2)cc1C as the compound, how does the IC50 read?
Its IC50 is 49.8 µM.

With S=C(Nc1ccccc1)Nc1ccc(NC2=NCCN2)cc1 as the compound, how does the IC50 read?
The IC50 was 2.6 µM.

Which IC50 does the source give for CN(C)c1ccc(NC2=NCCN2)cc1 here?
The IC50 was 46.6 µM.

With CSc1ccc(NC2=NCCN2)cc1 as the compound, how does the IC50 read?
Its IC50 is 7.3 µM.

Which IC50 does the source give for N=C(N)Nc1ccc2c(c1)OCCO2 here?
Its IC50 is 150 µM.

For N=C(N)Nc1ccc(C(=O)c2ccccc2)cc1, which IC50 is on record?
Its IC50 is 14.4 µM.

With N=C(N)Nc1ccc(N)cc1 as the compound, how does the IC50 read?
Its IC50 is 311 µM.

For N=C(N)Nc1ccc(NC(=S)Nc2ccccc2)cc1, which IC50 is on record?
The IC50 was 1.3 µM.

For c1cc2c(cc1NC1=NCCN1)CCC2, which IC50 is on record?
Its IC50 is 9.2 µM.

With CC(=O)c1ccc(NC2=NCCN2)cc1 as the compound, how does the IC50 read?
The IC50 was 54.6 µM.

Which IC50 does the source give for c1ccc(Oc2ccc(NC3=NCCN3)cc2)cc1 here?
The IC50 was 5 µM.

System: not listed separately
Experiment: Binding affinity for DNA assessed as thermal melting temperature
Settings: not given
Summary of the method: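 Thermal melting of poly(dA)·poly(dT): DNA at 40 µM base with compound at 12 µM (ratio 0.3) in MES 0.01 M / EDTA 0.001 M buffer, pH 6.25. A260 followed from 20 to 95 °C at 0.5 °C/min. Value is ΔTm.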

For N=C(N)c1ccc(OCCCCCOc2ccc(C(=N)N)cc2)cc1, which ΔTm is on record?
The ΔTm was 32.3 °C.

System: Plasmodium falciparum
Experiment: Antiplasmodial activity against Plasmodium falciparum K1 in [3H]hypoxanthine incorporation assay
Type: functional, organism-based
Settings: K1, 72 h
Summary of the method: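 K1 erythrocytic stages in RPMI 1640 without hypoxanthine with AlbuMax, human A⁺ red cells at 2.5% hematocrit, 0.3% parasitemia. Compounds taken from 10 mg/mL DMSO stock, tested as serial doubling dilutions at 37 °C in 4% CO₂/3% O₂/93% N₂. After 48 h, ³H-hypoxanthine (0.5 µCi) added for 24 h more; incorporation by scintillation counting. IC₅₀ from sigmoidal curves.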

For Nc1ccc(NC2=NCCN2)cc1, which IC50 is on record?
Its IC50 is 15 µM.

With COc1ccc(NC(=N)N)cc1OC as the compound, how does the IC50 read?
The IC50 was 14.8 µM.

Which IC50 does the source give for O=C(c1ccccc1)c1ccc(NC2=NCCN2)cc1 here?
The IC50 was 5.2 µM.

Which IC50 does the source give for c1ccc(NC2=NCCN2)cc1 here?
Its IC50 is greater than 25 µM.

Which IC50 does the source give for O=C(Nc1ccccc1)Nc1ccc(NC2=NCCN2)cc1 here?
Its IC50 is 3.4 µM.

With CC(=O)c1ccc(NC(=N)N)cc1 as the compound, how does the IC50 read?
The IC50 was greater than 23 µM.

Which IC50 does the source give for CCc1ccc(NC(=N)N)cc1 here?
Its IC50 is 9 µM.

With c1ccc(Nc2ccc(NC3=NCCN3)cc2)cc1 as the compound, how does the IC50 read?
Its IC50 is 0.549 µM.

Which IC50 does the source give for Cc1ccc(NC2=NCCN2)cc1 here?
The IC50 was greater than 23 µM.

For N=C(N)Nc1ccc(Nc2ccccc2)cc1, which IC50 is on record?
Its IC50 is 1.6 µM.

Which IC50 does the source give for c1ccc(Cc2ccc(NC3=NCCN3)cc2)cc1 here?
The IC50 was 1.7 µM.

For O=C(Nc1ccc(NC2=NCCN2)cc1)c1ccccc1, which IC50 is on record?
The IC50 was greater than 15 µM.

Which IC50 does the source give for N=C(N)Nc1ccc2c(c1)OCO2 here?
The IC50 was greater than 23 µM.

With COc1ccc(NC2=NCCN2)cc1OC as the compound, how does the IC50 read?
Its IC50 is 14.8 µM.

For CCN(CC)c1ccc(NC(=N)N)cc1, which IC50 is on record?
The IC50 was 5.7 µM.

With CCN(CC)c1ccc(NC2=NCCN2)cc1 as the compound, how does the IC50 read?
The IC50 was 15 µM.

For N=C(N)Nc1ccc(C(=O)Nc2ccccc2)cc1, which IC50 is on record?
Its IC50 is 13.3 µM.

With Cc1ccc(NC2=NCCN2)cc1C as the compound, how does the IC50 read?
Its IC50 is 17.1 µM.

With S=C(Nc1ccccc1)Nc1ccc(NC2=NCCN2)cc1 as the compound, how does the IC50 read?
Its IC50 is 3.1 µM.

For CN(C)c1ccc(NC2=NCCN2)cc1, which IC50 is on record?
The IC50 was greater than 18 µM.

For CSc1ccc(NC2=NCCN2)cc1, which IC50 is on record?
Its IC50 is 1.7 µM.

For N=C(N)Nc1ccc2c(c1)OCCO2, which IC50 is on record?
Its IC50 is 9 µM.

For Nc1nc(N)nc(Nc2ccc([As]3SCC(CO)S3)cc2)n1 (stereo not given) [MELARSOPROL], which IC50 is on record?
Its IC50 is 5.5 µM.

Which IC50 does the source give for N=C(N)Nc1ccc(C(=O)c2ccccc2)cc1 here?
Its IC50 is greater than 18 µM.

For N=C(N)Nc1ccc(N)cc1, which IC50 is on record?
Its IC50 is greater than 26 µM.

For N=C(N)Nc1ccc(NC(=S)Nc2ccccc2)cc1, which IC50 is on record?
Its IC50 is 8.7 µM.

For c1cc2c(cc1NC1=NCCN1)CCC2, which IC50 is on record?
The IC50 was 5.3 µM.

With CC(=O)c1ccc(NC2=NCCN2)cc1 as the compound, how does the IC50 read?
The IC50 was 5.7 µM.

For c1ccc(Oc2ccc(NC3=NCCN3)cc2)cc1, which IC50 is on record?
Its IC50 is 5.7 µM.

System: L6
Experiment: Cytotoxicity against rat L6 cells
Type: cell-based
Settings: not given

Which IC50 does the source give for Nc1ccc(NC2=NCCN2)cc1 here?
The IC50 was greater than 423 µM.

Which IC50 does the source give for COc1ccc(NC(=N)N)cc1OC here?
Its IC50 is greater than 388 µM.

For O=C(c1ccccc1)c1ccc(NC2=NCCN2)cc1, which IC50 is on record?
The IC50 was 226 µM.

With c1ccc(NC2=NCCN2)cc1 as the compound, how does the IC50 read?
The IC50 was greater than 455 µM.

For O=C(Nc1ccccc1)Nc1ccc(NC2=NCCN2)cc1, which IC50 is on record?
Its IC50 is greater than 219 µM.

Which IC50 does the source give for CC(=O)c1ccc(NC(=N)N)cc1 here?
Its IC50 is greater than 421 µM.

For CCc1ccc(NC(=N)N)cc1, which IC50 is on record?
The IC50 was 310 µM.

With c1ccc(Nc2ccc(NC3=NCCN3)cc2)cc1 as the compound, how does the IC50 read?
The IC50 was 90.7 µM.

With Cc1ccc(NC2=NCCN2)cc1 as the compound, how does the IC50 read?
Its IC50 is greater than 425 µM.

For N=C(N)Nc1ccc(Nc2ccccc2)cc1, which IC50 is on record?
The IC50 was 49.5 µM.

Which IC50 does the source give for c1ccc(Cc2ccc(NC3=NCCN3)cc2)cc1 here?
Its IC50 is 73 µM.

For O=C(Nc1ccc(NC2=NCCN2)cc1)c1ccccc1, which IC50 is on record?
The IC50 was greater than 284 µM.

Which IC50 does the source give for N=C(N)Nc1ccc2c(c1)OCO2 here?
The IC50 was greater than 417 µM.

Which IC50 does the source give for COc1ccc(NC2=NCCN2)cc1OC here?
The IC50 was greater than 349 µM.

Which IC50 does the source give for CCN(CC)c1ccc(NC(=N)N)cc1 here?
Its IC50 is 78.1 µM.

For CCN(CC)c1ccc(NC2=NCCN2)cc1, which IC50 is on record?
Its IC50 is greater than 444 µM.

For N=C(N)Nc1ccc(C(=O)Nc2ccccc2)cc1, which IC50 is on record?
Its IC50 is greater than 309 µM.

Which IC50 does the source give for Cc1ccc(NC2=NCCN2)cc1C here?
Its IC50 is greater than 398 µM.

With S=C(Nc1ccccc1)Nc1ccc(NC2=NCCN2)cc1 as the compound, how does the IC50 read?
The IC50 was 91.1 µM.

Which IC50 does the source give for CN(C)c1ccc(NC2=NCCN2)cc1 here?
The IC50 was greater than 324 µM.

With CSc1ccc(NC2=NCCN2)cc1 as the compound, how does the IC50 read?
The IC50 was 174 µM.

With N=C(N)Nc1ccc2c(c1)OCCO2 as the compound, how does the IC50 read?
Its IC50 is greater than 391 µM.

For N=C(N)Nc1ccc(C(=O)c2ccccc2)cc1, which IC50 is on record?
The IC50 was 118 µM.

For N=C(N)Nc1ccc(N)cc1, which IC50 is on record?
The IC50 was 132 µM.

With N=C(N)Nc1ccc(NC(=S)Nc2ccccc2)cc1 as the compound, how does the IC50 read?
Its IC50 is greater than 225 µM.

Which IC50 does the source give for c1cc2c(cc1NC1=NCCN1)CCC2 here?
Its IC50 is greater than 378 µM.

For CC(=O)c1ccc(NC2=NCCN2)cc1, which IC50 is on record?
Its IC50 is greater than 375 µM.

Which IC50 does the source give for c1ccc(Oc2ccc(NC3=NCCN3)cc2)cc1 here?
The IC50 was 167 µM.
